“And” between values parts separate entries of the source, which are not always exact repeats. Identical values can stand only once. Like-named read-outs stand apart in the source and are kept apart here. Blank lines part the entries; values can stand above or below the compound they belong to.
Assays:
Akt pS473 in LNCaP cells = experiment: Western blot of Akt pS473; assay type: cell-based; settings: 5 μM, 4 h
[1] = test system: Akt pS473 in LNCaP/shPIK3CB#3 cells; experiment: Western blot of Akt pS473; assay type: cell-based; settings: LNCaP/shPIK3CB#3, 5 μM, 4 h
aqueous solubility assay = assay type: physicochemical
p110α = p110α (Homo sapiens, UniProt P42336); experiment: cell lysate CETSA; assay type: binding
In short: (§1)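 Exponentially grown PC-3 cells in RIPA with protease inhibitors were put through three liquid-nitrogen freeze-thaw cycles, then ultracentrifuged 20 min at 4°C. Soluble lysate was incubated with test compound (5 μM) or DMSO for 45 min at room temperature. Aliquots were heated 3 min at 37–69°C in 4°C steps, cooled 3 min, and spun. Supernatant was Western blotted. Bands were normalized to 0–100% and fitted with a Boltzmann sigmoid. ΔTm50 is the compound-minus-solvent temperature at 50% band loss. Three experiments.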

p110β [2] = molecular target: T1, p110β (Homo sapiens, UniProt P42338); experiment: cell lysate CETSA; assay type: binding
In short: as §1

p110γ = p110γ (Homo sapiens, UniProt P48736); experiment: cell lysate CETSA; assay type: binding
In short: as §1

VPS34 = VPS34 (Homo sapiens, UniProt Q8NEB9); experiment: cell lysate CETSA; assay type: binding
In short: as §1

Akt [3] = experiment: cell lysate CETSA; assay type: binding; settings: cell lysate (in vitro), PC-3, compound 5 μM
In short: as §1

p110β [4] = molecular target: T1, p110β; experiment: whole cell CETSA; assay type: cell-based; settings: whole cell (in vivo), PC-3
In short: (§2)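 Intact PC-3 cells in regular media treated with test compound or solvent for 4 hrs, washed and collected in cold PBS. Aliquoted pellets heated 3 min at 37–69°C (4°C steps), cooled 2 min at room temperature, then iced. Lysed in RIPA by three liquid-nitrogen freeze-thaw cycles; soluble fraction Western blotted. Densities normalized 0–100%, Boltzmann sigmoid fit; ΔTm50 as compound vs solvent shift at 50% band loss.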

Akt [5] = experiment: whole cell CETSA; assay type: cell-based; settings: whole cell (in vivo), PC-3
In short: as §2

human p110α/p85α = human p110α/p85α (Homo sapiens, UniProt P42336); experiment: Kinase-Glo Plus luminescent kinase assay; assay type: biochemical; settings: read-out: IC50 p110α; 2 μM ATP, 37°C, 2 h
human p110δ/p85α = human p110δ/p85α (Homo sapiens, UniProt O00329); experiment: Kinase-Glo Plus luminescent kinase assay; assay type: biochemical; settings: read-out: IC50 p110δ; 2 μM ATP, 37°C, 2 h
C4-2B cells [6] = experiment: WST-8 cell growth inhibition; assay type: cell-based; settings: read-out: Cell Growth Inhibition EC50 (95% CI)
In short: (§3)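 Cells seeded at 8,000 per well and grown 24 hrs, then exposed to increasing concentrations of test compound or solvent for 3 days. WST-8 reagent added for 2 hrs at 37°C and OD read at 450 nm. Growth inhibition taken as percentage of solvent control OD. EC50 from log concentration vs normalized response fit, variable slope. Three independent experiments.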

C4-2B/MDV-R cells [7] = experiment: WST-8 cell growth inhibition; assay type: cell-based; settings: read-out: Cell Growth Inhibition EC50 (95% CI)
In short: as §3

22RV1 cells = experiment: WST-8 cell growth inhibition; assay type: cell-based; settings: read-out: Cell Growth Inhibition EC50 (95% CI)
In short: as §3

PC-3 cells = experiment: WST-8 cell growth inhibition; assay type: cell-based; settings: read-out: Cell Growth Inhibition EC50 (95% CI)
In short: as §3

C4-2B cells [8] = experiment: flow cytometry cell cycle analysis; assay type: cell-based; settings: 16 h after 10% FBS
In short: (§4)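 Cells serum-starved overnight to synchronise, pretreated 30 min with solvent or test compound, then stimulated with 10% FBS for 16 h. Cells trypsinized, fixed and stained with propidium iodide. Counted on a flow cytometer (FACS) and cell cycle phase distribution calculated. Mean and SEM from at least three repeated experiments.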

C4-2B/MDV-R cells [9] = experiment: flow cytometry cell cycle analysis; assay type: cell-based; settings: 16 h after 10% FBS
In short: as §4

Akt pS473 in C4-2B cells = experiment: Western blot of FBS-stimulated Akt pS473; assay type: cell-based; settings: 5 μM
In short: (§5)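 Cells serum-starved overnight, pretreated with test compound, then given 10% FBS. Lysates made in RIPA buffer with protease inhibitor cocktail, equal protein run on SDS-PAGE and transferred to PVDF. Blocked in 10% nonfat milk 1 hr, primary antibody (Akt pS473) overnight at 4°C, HRP secondary, chemiluminescent detection. Actin used as loading control.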

[10] = test system: Akt pS473 in C4-2B/MDV-R cells; experiment: Western blot of FBS-stimulated Akt pS473; assay type: cell-based; settings: 5 μM
In short: as §5

[11] = test system: cyclin D1, CDK6 and p27^kip1 in C4-2B cells; experiment: Western blot of G1 phase proteins; assay type: cell-based; settings: 5 μM
In short: (§6)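 After overnight serum starvation, cells received a 30-min pretreatment with solvent or test compound (5 μM), were stimulated with 10% FBS and were harvested at several time points. Lysates (RIPA plus protease inhibitors) were immunoblotted on PVDF for cyclin D1, CDK6 and p27kip1, with chemiluminescent detection and actin as loading control.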

[12] = test system: cyclin D1, CDK6 and p27^kip1 in C4-2B/MDV-R cells; experiment: Western blot of G1 phase proteins; assay type: cell-based; settings: 5 μM
In short: as §6

[13] = cell lysate (in vitro), PC-3, compound 5 μM

T1 sequence (P42338 whole entry): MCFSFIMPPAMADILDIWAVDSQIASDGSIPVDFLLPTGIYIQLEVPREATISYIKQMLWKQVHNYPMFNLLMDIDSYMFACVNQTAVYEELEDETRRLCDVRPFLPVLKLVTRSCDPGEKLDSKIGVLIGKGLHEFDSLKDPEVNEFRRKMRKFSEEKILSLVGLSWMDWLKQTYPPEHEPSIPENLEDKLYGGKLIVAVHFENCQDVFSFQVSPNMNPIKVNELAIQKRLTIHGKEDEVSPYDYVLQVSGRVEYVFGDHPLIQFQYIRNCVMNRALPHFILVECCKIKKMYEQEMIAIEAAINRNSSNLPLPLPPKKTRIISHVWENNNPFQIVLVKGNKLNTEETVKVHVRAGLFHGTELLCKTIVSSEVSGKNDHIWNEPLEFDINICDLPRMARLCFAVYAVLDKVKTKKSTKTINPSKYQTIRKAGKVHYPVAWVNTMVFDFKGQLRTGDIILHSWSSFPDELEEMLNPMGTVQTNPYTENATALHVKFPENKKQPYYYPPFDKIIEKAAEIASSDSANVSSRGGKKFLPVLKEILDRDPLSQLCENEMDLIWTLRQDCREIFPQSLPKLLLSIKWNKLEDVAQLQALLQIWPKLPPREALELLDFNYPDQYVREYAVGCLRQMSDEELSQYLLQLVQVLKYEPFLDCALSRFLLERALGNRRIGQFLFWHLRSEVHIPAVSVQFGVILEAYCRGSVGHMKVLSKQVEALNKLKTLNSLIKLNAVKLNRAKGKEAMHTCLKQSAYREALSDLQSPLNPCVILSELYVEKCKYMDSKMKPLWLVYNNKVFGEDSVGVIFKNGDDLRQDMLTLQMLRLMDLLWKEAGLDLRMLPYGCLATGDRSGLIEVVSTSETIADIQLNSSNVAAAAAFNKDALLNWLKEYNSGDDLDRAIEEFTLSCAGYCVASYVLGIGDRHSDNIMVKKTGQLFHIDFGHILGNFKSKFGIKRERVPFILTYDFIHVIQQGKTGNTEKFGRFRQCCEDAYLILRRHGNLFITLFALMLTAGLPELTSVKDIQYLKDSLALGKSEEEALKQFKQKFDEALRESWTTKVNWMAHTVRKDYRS
Sequence of VPS34 (Q8NEB9 whole entry): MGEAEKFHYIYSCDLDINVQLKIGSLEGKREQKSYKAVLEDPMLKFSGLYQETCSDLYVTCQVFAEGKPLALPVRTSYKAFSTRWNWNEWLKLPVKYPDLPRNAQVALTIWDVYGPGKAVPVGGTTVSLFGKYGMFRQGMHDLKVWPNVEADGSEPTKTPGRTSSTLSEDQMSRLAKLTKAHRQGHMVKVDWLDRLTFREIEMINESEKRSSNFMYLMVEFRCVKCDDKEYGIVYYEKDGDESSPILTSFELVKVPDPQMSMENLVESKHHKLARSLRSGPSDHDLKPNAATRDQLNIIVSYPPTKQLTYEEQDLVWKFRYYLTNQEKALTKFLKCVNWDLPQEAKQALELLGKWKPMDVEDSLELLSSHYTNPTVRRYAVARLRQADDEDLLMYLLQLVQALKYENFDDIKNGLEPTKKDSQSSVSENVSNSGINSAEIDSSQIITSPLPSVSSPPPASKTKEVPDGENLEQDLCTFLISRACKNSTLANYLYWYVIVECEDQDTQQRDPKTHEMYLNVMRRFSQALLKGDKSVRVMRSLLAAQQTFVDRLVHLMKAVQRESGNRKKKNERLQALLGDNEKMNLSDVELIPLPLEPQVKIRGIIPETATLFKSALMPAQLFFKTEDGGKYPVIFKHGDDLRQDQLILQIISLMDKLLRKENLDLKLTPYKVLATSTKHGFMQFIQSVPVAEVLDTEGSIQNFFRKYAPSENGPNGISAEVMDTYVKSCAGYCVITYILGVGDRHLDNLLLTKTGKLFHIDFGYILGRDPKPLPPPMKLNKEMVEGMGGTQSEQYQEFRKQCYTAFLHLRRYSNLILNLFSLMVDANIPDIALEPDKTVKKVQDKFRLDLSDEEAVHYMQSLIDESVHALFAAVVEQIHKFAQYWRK
Sequence of p110α (P42336 whole entry): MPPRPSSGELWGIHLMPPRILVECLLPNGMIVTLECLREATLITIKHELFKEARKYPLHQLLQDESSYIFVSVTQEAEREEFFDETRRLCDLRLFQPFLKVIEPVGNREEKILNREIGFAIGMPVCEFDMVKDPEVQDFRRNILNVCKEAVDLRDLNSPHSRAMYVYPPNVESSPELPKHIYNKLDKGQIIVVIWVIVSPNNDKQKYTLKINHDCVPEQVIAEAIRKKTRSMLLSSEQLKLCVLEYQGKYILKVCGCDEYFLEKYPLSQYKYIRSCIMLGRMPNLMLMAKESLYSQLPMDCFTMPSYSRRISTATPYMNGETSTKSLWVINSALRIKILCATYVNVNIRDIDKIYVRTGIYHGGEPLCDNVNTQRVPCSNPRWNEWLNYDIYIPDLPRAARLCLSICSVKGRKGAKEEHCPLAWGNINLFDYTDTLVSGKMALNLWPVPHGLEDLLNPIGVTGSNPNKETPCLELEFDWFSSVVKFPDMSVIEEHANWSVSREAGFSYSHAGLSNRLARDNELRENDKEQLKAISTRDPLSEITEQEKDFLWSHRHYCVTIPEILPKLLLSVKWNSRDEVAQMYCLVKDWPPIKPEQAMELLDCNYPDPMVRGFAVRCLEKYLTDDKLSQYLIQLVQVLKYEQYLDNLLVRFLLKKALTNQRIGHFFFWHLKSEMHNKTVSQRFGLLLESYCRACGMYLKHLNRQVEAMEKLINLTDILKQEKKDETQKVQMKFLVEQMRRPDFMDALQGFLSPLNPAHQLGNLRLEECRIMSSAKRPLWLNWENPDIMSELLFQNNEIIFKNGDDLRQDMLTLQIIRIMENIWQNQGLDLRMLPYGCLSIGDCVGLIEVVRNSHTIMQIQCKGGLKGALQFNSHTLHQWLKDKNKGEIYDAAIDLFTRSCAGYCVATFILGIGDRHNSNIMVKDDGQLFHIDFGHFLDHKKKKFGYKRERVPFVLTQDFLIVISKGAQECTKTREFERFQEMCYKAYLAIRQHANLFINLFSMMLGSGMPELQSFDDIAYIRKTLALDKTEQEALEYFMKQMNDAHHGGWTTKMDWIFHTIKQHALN
Sequence of p110γ (P48736 whole entry): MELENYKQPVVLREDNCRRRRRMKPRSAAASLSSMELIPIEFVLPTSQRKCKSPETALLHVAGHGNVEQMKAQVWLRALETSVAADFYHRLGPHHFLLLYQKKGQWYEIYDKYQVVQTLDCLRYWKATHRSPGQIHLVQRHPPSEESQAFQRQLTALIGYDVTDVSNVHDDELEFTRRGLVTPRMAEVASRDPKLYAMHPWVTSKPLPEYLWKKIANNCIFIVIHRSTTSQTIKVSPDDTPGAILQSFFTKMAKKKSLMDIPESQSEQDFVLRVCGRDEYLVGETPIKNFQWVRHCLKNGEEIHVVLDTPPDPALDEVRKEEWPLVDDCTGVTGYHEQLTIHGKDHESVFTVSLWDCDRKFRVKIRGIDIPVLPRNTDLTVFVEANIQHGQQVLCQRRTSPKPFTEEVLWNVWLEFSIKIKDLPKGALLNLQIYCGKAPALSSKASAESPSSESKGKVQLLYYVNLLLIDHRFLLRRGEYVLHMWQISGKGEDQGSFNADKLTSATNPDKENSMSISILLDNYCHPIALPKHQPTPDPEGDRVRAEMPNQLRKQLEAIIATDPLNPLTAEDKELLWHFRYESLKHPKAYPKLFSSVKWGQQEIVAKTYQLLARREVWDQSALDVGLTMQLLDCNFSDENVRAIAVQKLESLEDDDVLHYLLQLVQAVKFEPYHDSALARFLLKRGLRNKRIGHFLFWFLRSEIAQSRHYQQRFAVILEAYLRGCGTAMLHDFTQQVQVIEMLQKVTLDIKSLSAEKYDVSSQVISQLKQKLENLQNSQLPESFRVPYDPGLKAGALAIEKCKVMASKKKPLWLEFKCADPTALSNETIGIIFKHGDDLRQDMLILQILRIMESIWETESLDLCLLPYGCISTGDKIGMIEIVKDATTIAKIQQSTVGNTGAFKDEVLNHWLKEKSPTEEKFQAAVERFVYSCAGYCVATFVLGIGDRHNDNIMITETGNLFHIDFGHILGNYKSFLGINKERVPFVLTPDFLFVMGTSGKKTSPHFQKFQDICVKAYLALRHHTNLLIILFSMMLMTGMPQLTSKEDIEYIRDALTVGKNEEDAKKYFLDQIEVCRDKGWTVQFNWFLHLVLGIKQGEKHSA
Sequence of human p110α/p85α (P42336 whole entry): as the sequence (P42336 whole entry) above
Sequence of human p110α/p85α (P27986 whole entry partner): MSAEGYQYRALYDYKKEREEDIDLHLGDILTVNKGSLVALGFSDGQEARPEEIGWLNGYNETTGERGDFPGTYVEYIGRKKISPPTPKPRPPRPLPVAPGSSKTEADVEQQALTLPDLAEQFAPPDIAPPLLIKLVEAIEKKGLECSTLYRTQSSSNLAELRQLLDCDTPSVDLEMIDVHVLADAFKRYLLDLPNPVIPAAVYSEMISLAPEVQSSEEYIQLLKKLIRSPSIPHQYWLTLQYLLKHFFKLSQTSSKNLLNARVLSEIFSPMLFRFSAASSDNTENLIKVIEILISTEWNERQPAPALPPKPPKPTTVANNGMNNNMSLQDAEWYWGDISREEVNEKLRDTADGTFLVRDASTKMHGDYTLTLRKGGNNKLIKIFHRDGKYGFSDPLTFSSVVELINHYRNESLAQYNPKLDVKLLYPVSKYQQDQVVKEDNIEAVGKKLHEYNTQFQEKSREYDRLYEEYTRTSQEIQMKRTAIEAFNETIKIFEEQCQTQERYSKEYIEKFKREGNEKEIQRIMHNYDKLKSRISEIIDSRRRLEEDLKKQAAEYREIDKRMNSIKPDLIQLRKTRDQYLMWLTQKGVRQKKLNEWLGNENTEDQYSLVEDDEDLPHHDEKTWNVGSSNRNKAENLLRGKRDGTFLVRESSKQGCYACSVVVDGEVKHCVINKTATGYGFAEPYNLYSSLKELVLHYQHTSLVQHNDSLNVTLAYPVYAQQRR

SMILES: Cc1cc([C@@H](C)Nc2ccccc2C(=O)O)c2nc(N3CCOCC3)cc(=O)n2c1 [AZD6482]
effect on Akt pS473 (Akt pS473 in LNCaP cells): completely abolished
effect on Akt pS473 [1]: only partially inhibited

SMILES: Nc1cc(C(F)(F)F)c(-c2cc(N3CCOCC3)nc(N3CCOCC3)n2)cn1 [BKM120]
effect on Akt pS473 (Akt pS473 in LNCaP cells): completely abolished
effect on Akt pS473 [1]: retained their full capacity

SMILES: CC(CC(C(N)=O)(c1ccccc1)c1ccccc1)N(C)C (stereo not drawn) [BL139]
solubility (aqueous solubility assay; aqueous): 37400 µg/mL and 99200 µM
ΔTm at 5 µM (p110α; human, 0.75 h, read-out: ΔTm50 p110α): 1.51 °C
ΔTm at 5 µM (p110β [2]; human, 0.75 h, read-out: ΔTm50 p110β): 12.4 °C
ΔTm at 5 µM (p110γ; human, 0.75 h, read-out: ΔTm50 p110γ): 0.84 °C
ΔTm at 5 µM (VPS34; human, 0.75 h, read-out: ΔTm50 VPS34): 0.14 °C
ΔTm50 Akt (Akt [3]): 2.44 °C
ΔTm50 p110β (p110β [4]; 240 min): 5.78 °C
ΔTm50 Akt (Akt [5]): 2.60 °C

SMILES: C[C@@H](Nc1cc(F)cc(F)c1)c1cc(C(=O)N(C)C)cc2c(=O)cc(N3CCOCC3)oc12 [AZD8186]
effect on Akt pS473 (Akt pS473 in LNCaP cells): completely abolished
effect on Akt pS473 [1]: only partially inhibited

SMILES: Cc1nc(NC(=O)N2CCC[C@H]2C(N)=O)sc1-c1ccnc(C(C)(C)C(F)(F)F)c1 [BYL719]
effect on Akt pS473 (Akt pS473 in LNCaP cells): partial inhibitory effect

SMILES: Cc1cc(C(C)Nc2ccccc2)c2nc(N3CCOCC3)cc(=O)n2c1 (stereo not drawn) [TGX221]
Aqueous solubility (aqueous solubility assay): < 1.0 mg/ml and <2.74 mM
ΔTm50 p110α (p110α; [13]): 1.57 °C
ΔTm50 p110β (p110β [2]; [13]): 04.02 °C
ΔTm50 p110γ (p110γ; [13]): 0.68 °C
ΔTm50 VPS34 (VPS34; [13]): 0.42 °C
ΔTm50 Akt (Akt [3]): 1.49 °C
ΔTm50 p110β (p110β [4]): 1.72 °C
ΔTm50 Akt (Akt [5]): 1.18 °C
IC50 (human p110α/p85α): 2.09 µM
IC50 (human p110δ/p85α): 0.374 µM
EC50 (C4-2B cells [6]; C4-2B, 3 days): 22.6 µM
EC50 (C4-2B/MDV-R cells [7]; C4-2B/MDV-R, 3 days): 31.3 µM
EC50 (22RV1 cells; 22RV1, 3 days): 17.6 µM
EC50 (PC-3 cells; PC-3, 3 days): 7.43 µM
effect on Akt pS473 (Akt pS473 in LNCaP cells): partial inhibitory effect
effect on Akt pS473 [1]: lost their inhibitory effect
cell cycle distribution (G0/G1 and S-phase) (C4-2B cells [8]): significantly increased G0/G1 population accompanied with a large reduction of S-phase cells
cell cycle distribution (G0/G1 and S-phase) (C4-2B/MDV-R cells [9]): significantly increased G0/G1 population accompanied with a large reduction of S-phase cells

SMILES: CNC(=O)c1ccc(N2C(=S)N(c3ccc(C#N)c(C(F)(F)F)c3)C(=O)C2(C)C)cc1F [MDV3100]
effect on FBS-stimulated Akt pS473 levels (Akt pS473 in C4-2B cells): enhanced

EC50 (22RV1 cells; Homo sapiens, 22Rv1, 72 h): 26.1 µM
EC50 (PC-3 cells; Homo sapiens, PC-3, 72 h): 14.5 µM
SMILES: Cc1c(Cn2c(C)nc3c(C(=O)O)cc(N4CCOCC4)cc32)cccc1C(F)(F)F [GSK2636771]
EC50 (C4-2B cells [6]; 72 h): 28.9 µM
EC50 (C4-2B/MDV-R cells [7]; 72 h): 42.3 µM
effect on Akt pS473 (Akt pS473 in LNCaP cells): partial inhibitory effect
effect on Akt pS473 [1]: lost their inhibitory effect
effect on FBS-stimulated Akt pS473 levels (Akt pS473 in C4-2B cells): abolished
effect on FBS-stimulated Akt pS473 levels [10]: only partially suppressed
cell cycle distribution (G0/G1 and S-phase) (C4-2B cells [8]): significantly increased G0/G1 population accompanied with a large reduction of S-phase cells
cell cycle distribution (G0/G1 and S-phase) (C4-2B/MDV-R cells [9]): significantly increased G0/G1 population accompanied with a large reduction of S-phase cells
CDK6 protein levels [11]: no obvious alteration
FBS-induced increase of cyclin D1 protein levels [11]: largely suppressed
p27^kip1 protein levels [11]: largely elevated
CDK6 protein levels [12]: no obvious alteration
FBS-induced increase of cyclin D1 protein levels [12]: largely suppressed

SMILES: O=c1[nH]c2ccccc2n1C1CCN(Cc2ccc(-c3nc4cc5[nH]cnc5cc4nc3-c3ccccc3)cc2)CC1 [AKT-i8]
effect on Akt pS473 (Akt pS473 in LNCaP cells): completely abolished
effect on Akt pS473 [1]: retained their full capacity

From PMC5527967 (The Prostate, 2017)
